HKDC1 inh = blocks human hexokinase HKDC1 activity; Q2TB90; hit rate 0.16% among 340,000; inhibition, % at 20 µM; recombinant HKDC1, G6PDH/diaphorase resazurin coupled fluorescence; AID 493160;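 active means inhibition above about 35% when tested at 20 µM, limit read from the data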;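 further: plate controls were DMSO wells with enzyme for no effect and DMSO wells lacking enzyme for full effect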
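test system = in-house recombinant HK5 (HKDC1) enzyme | amount = HKDC1 at 5 µg/mL | control set = DMSO-enzyme wells negative, buffer-substituted wells positive | compound = one dose of 20 µM, 1% DMSO | schedule = reaction time 90 min, room temperature, protected from light | technique = resorufin fluorescence at 613 nm | reagent = glucose with 1 mM ATP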
APOBEC3G inh = blocks human APOBEC3G single-stranded DNA deamination. Q9HC16. recombinant A3G, ssDNA deamination FAM/TAMRA fluorescence. inhibition, % at 20 µM. hit rate 0.28% among 330,000;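 active means inhibition of at least 40% at 20 µM, with no more than 30% in the related APOBEC3A deaminase screen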;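 further: plate controls were DMSO wells with A3G for no effect and wells lacking A3G enzyme for full effect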
M18AAP inhibitor = PfM18AAP enzyme inhibition; AID 1822; hit rate 1.2% among 290,000; inhibition, % at 7.35 µM; recombinant PfM18AAP, H-Glu-NHMec fluorogenic cleavage;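 active means inhibition above the campaign mean inhibition over all tested compounds plus 3 SD, cut at about 28% in these data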;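 further: 0% = plate median of test compound wells and 100% = 2 mM ZnCl2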
A3A deaminase = human APOBEC3A DNA deaminase inhibition. P31941. recombinant A3A, FAM/TAMRA ssDNA deamination fluorescence. inhibition, % at 20 µM. hit rate 0.41% among 330,000. AID 493011;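 active means at least 40% inhibition at 20 µM here, with at most 30% in a related deaminase screen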;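 further: plate controls were A3A with DMSO for no effect and wells lacking A3A enzyme for full effect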
Target sequence (P31941 whole entry, looked up): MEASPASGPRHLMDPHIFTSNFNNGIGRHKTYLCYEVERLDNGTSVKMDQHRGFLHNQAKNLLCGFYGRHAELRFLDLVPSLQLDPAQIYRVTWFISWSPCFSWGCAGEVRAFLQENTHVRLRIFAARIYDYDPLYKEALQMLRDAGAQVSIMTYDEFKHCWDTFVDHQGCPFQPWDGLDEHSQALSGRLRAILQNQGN
SUMO HTRF inh = inhibitors of human SUMOylation (UBC9); inhibition, % at 35 µM; P63279; HTRF SUMOylation assay, SAE1/SAE2 + UBC9, in vitro; hit rate 0.36% among 290,000; in the data active means inhibition above about 50%, passing the limit was not always enough
Target sequence (P63279 whole entry, looked up): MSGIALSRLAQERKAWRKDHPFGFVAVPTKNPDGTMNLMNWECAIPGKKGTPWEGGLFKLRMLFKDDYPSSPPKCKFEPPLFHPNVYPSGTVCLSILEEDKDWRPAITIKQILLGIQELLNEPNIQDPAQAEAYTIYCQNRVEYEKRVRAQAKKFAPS
PfGluPho inh = PfG6PD (Plasmodium falciparum) enzyme inhibition | PfGluPho enzyme, NADPH resazurin-diaphorase fluorescence | inhibition, % at 20 µM | hit rate 0.78% among 350,000;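 active means inhibition reaching at least a set limit at 20 µM in the primary screen, cut at about 59% in these data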;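 further: 0% = DMSO wells with substrate and 100% = DMSO wells lacking glucose-6-phosphate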
* hit, by the source's call; . = no result shown. This is a sample that favours compounds with a hit; in the whole collection about 2.4% have one here.

SMILES	HKDC1 inh	APOBEC3G inh	M18AAP inhibitor	A3A deaminase	SUMO HTRF inh	PfGluPho inh
CCOc1ccc(NC(=S)N(CCN2CCOCC2)Cc2ccc3c(c2)CCCN3CC)cc1	2	-2	7	2	0	11
C/C=C(/C)C(=O)Nc1cccc(C2=NOC3(C2)C[C@@H](C(N)=O)N(C(=O)[C@H]2CCC(=O)N2)C3)c1 (stereo not given in full)	-14	4	.	0	26	2
Cc1nn(CCC(=O)NCc2ccc(OC(C)C)cc2)c(=O)c2nn(-c3ccccc3)c(C)c12	2	-4	-3	-4	-4	1
Oc1ccc(-c2n[nH]c(=S)n2Cc2ccco2)cc1	4	49*	19	-1	1	24
CCN(CC)CCOC(=O)c1ccc(NC(=S)NC(=O)/C=C/c2ccco2)cc1	.	-8	.	-8	.	.
O=C(CN1C(=O)/C(=C/c2ccco2)SC1=S)Nc1ccc(O)c(C(=O)O)c1	17	75	24	94	51*	-35
Cc1ccc(NC(=O)N2CCc3ccccc32)cc1C	-3	-9	-1	-5	-3	56
Cc1cccc(-n2c(C)cc(C(=O)NC3CCCCC3)c2C)c1	-8	0	-4	-2	6	45
O=C(CN1C(=O)/C(=C/c2cccc(Cl)c2)SC1=S)NC1C=CS(=O)(=O)C1 (stereo not given)	-7	-3	30*	-4	16	-10
Cc1cc(C)nc(SCC(=O)N/N=C/c2cccn2-c2ccc(O)cc2)n1	-8	3	-4	22	19	-5
O=c1cc(C(F)(F)F)[nH]c(=S)n1-c1ccccc1	-6	-7	30*	-2	-19	56
CCOCCCNC(=O)c1ccc2c(c1)N(Cc1ccccc1)C(=O)CS2=O (stereo not given)	-2	-6	28*	-2	8	10
COc1ccc(Cl)cc1NC(=O)C/C(C)=N/NC(=O)c1ccccc1[N+](=O)[O-]	-6	-3	1	5	6	-13
Cc1cc(C)nc(Sc2ncnc(N)c2[N+](=O)[O-])n1	0	-9	50*	0	-22	6
CCOC(=O)c1ccc(NC(=O)c2cc(S(=O)(=O)N3CCOCC3)ccc2O)cc1	-5	-1	7	0	13	-27
COC/C=C/C1=CC2=CC(=O)C(C)(OC(=O)c3cnc4ccccc4n3)C(=O)C2=CN1c1ccc(CO)cc1 (stereo not given)	.	80	20	79	58*	.
CSC1=NC2(C[C@H]2c2ccccc2)C(=O)N1C (stereo not given in full)	-3	1	.	1	.	15
CCSC1=C(C#N)C(c2ccccc2Cl)CC(=O)N1 (stereo not given)	-2	-8	10	-8	2	5
CCn1c(SC(=O)NC2CCCCC2)nnc1-c1cccs1	7	33	47*	-5	18	16
CN(C)c1ccc(CC2C(=O)Nc3ccccc32)cc1 (stereo not given)	5	45*	31*	-5	21	83*
CCN1/C(=C/c2ccc3cc(C)ccc3[n+]2C)Sc2ccc3sccc3c21	11	.	19	.	-29	65*
CCC(=O)NC(c1ccc(Cl)cc1Cl)c1ccc2cccnc2c1O (stereo not given)	-20	-21	6	-3	50*	-28
COc1cccc(/C=N/NC(=O)CNC(=O)c2ccc3c(c2)OCCO3)c1O	-19	2	8	8	10	-6
CCOc1ccc(Cc2n[nH]c(=S)n2N)cc1	-2	29	14	-4	-4	24
COc1ccc(-c2cc(-c3ccco3)[nH]c(=O)c2C#N)cc1	3	5	3	18	47	-17
SMILES	HKDC1 inh	APOBEC3G inh	M18AAP inhibitor	A3A deaminase	SUMO HTRF inh	PfGluPho inh
C=CCNC(=S)NNC(=O)c1ccc(Br)cc1	-13	-1	7	-1	-4	-1
O=C1C=CC(=O)N1c1ccccc1N1C(=O)C=CC1=O	-9	.	.	.	.	114*
O=C1/C(=C/c2ccco2)Oc2c1ccc(O)c2CN1CCCCC1	8	72	16	86	61*	12
CCOC(=O)c1c(C)[nH]c(C(=O)CSc2ccc(Cl)cc2)c1C	-8	-8	-1	-4	-4	-4
CCOc1ccc(NC2=C(OC)C(=O)c3ccccc3C2=O)cc1	2	-7	3	-4	57*	-35
Cc1cc(C)n(CCN(C)c2nc3nonc3nc2N2CCCCC2)n1	-4	-12	-3	0	-9	-4

Screens from PubChem.
